Results taken from ChEMBL document CHEMBL2390913, “In vitro biosynthesis, isolation, and identification of predominant metabolites of 2-(4-(2-hydroxyethoxy)-3,5-dimethylphenyl)-5,7-dimethoxyquinazolin-4(3H)-one (RVX-208)” (Eur J Med Chem, 2013).

Experiments:
[1] = tested on: Liver microsomes; assay: Drug metabolism in human liver microsomes assessed as M5 metabolite level at 100 uM after 4 hrs by LC/MS analysis in presence of UDPGA; type: ADME, Microsome
Summary of the method: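 Human liver microsomes under the screening protocol. Mix: 0.50 mg protein in 0.5 mL, 100 mM potassium phosphate pH 7.4, NADPH regenerating system, 5 mM UDPGA, 5 mM D-saccharic acid lactone. Microsomes were pre-incubated with alamethicin and the mix pre-warmed 5 min at 37 °C. After 4 h at 37 °C, the reaction was diluted with cold methanol and centrifuged. The filtered supernatant went to analytical HPLC; the M5 fraction was taken for MS/MS.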

[2] = Drug metabolism in New Zealand White rabbit liver S9 fraction assessed per 20 mg of protein at 1 mM after 24 hrs by LC/MS analysis in presence of UDPGA; type: ADME, subcellular, Oryctolagus cuniculus; details: read-out: Drug metabolism
Summary of the method: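 Scale-up reaction with rabbit liver S9. Each mix was 10 mL with 20 mg S9 protein, 100 mM potassium phosphate pH 7.4, 1 mM substrate (from a 0.1 M DMSO stock), an NADPH regenerating system (1.3 mM NADP+, 3.3 mM glucose-6-phosphate, 0.4 U/mL G6PDH, 3.3 mM MgCl2) and 10 mM UDPGA. Six parallel vials were shaken 24 h at 37 °C, then pooled, methanol-quenched, and passed through C18 SPE and prep HPLC.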

[3] = Drug metabolism in calf liver microsomes assessed per 4 mg/ml of protein at 0.5 mM after 24 hrs by LC-MS/MS analysis in presence of 5 mM UDPGA; type: ADME, Bos taurus, Microsome; details: cattle, read-out: Drug metabolism
Summary of the method: (§1)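 Optimization incubations with rabbit or calf liver microsomes or rabbit S9. Final substrate was 0.2, 0.5 or 2 mM, from DMSO stocks diluted 100-fold. Protein was 1 or 4 mg/mL and UDPGA 5 or 25 mM. Other components were 100 mM potassium phosphate pH 7.4 and an NADPH regenerating system. Microsomes were pre-treated on ice with alamethicin. Reactions ran at 37 °C, were stopped with methanol, processed, and analysed by LC/MS.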

[4] = Drug metabolism in calf liver microsomes assessed per 4 mg/ml of protein at 2 mM after 24 hrs by LC-MS/MS analysis in presence of 5 mM UDPGA; type: ADME, Bos taurus, Microsome; details: cattle, read-out: Drug metabolism; summary of the method: as §1
[5] = Drug metabolism in calf liver microsomes assessed per mg/ml of protein at 2 mM after 24 hrs by LC-MS/MS analysis in presence of 5 mM UDPGA; type: ADME, Bos taurus, Microsome; details: cattle, read-out: Drug metabolism; summary of the method: as §1
[6] = Drug metabolism in New Zealand White rabbit liver S9 fraction assessed per mg/ml of protein at 0.2 mM after 24 hrs by LC-MS/MS analysis in presence of 25 mM UDPGA; type: ADME, subcellular, Oryctolagus cuniculus; details: read-out: Drug metabolism; summary of the method: as §1
[7] = Drug metabolism in New Zealand White rabbit liver S9 fraction assessed per mg/ml of protein at 0.5 mM after 24 hrs by LC-MS/MS analysis in presence of 25 mM UDPGA; type: ADME, subcellular, Oryctolagus cuniculus; details: read-out: Drug metabolism; summary of the method: as §1
[8] = Drug metabolism in New Zealand White rabbit liver S9 fraction assessed per mg/ml of protein at 2 mM after 24 hrs by LC-MS/MS analysis in presence of 25 mM UDPGA; type: ADME, subcellular, Oryctolagus cuniculus; details: read-out: Drug metabolism; summary of the method: as §1
[9] = Drug metabolism in New Zealand White rabbit liver S9 fraction assessed per 4 mg/ml of protein at 0.5 mM after 24 hrs by LC-MS/MS analysis in presence of 25 mM UDPGA; type: ADME, subcellular, Oryctolagus cuniculus; details: read-out: Drug metabolism; summary of the method: as §1
[10] = Drug metabolism in New Zealand White rabbit liver S9 fraction assessed per 4 mg/ml of protein at 2 mM after 24 hrs by LC-MS/MS analysis in presence of 25 mM UDPGA; type: ADME, subcellular, Oryctolagus cuniculus; details: read-out: Drug metabolism; summary of the method: as §1
[11] = Drug metabolism in New Zealand White rabbit liver S9 fraction assessed per mg/ml of protein at 0.2 mM after 24 hrs by LC-MS/MS analysis in presence of 5 mM UDPGA; type: ADME, subcellular, Oryctolagus cuniculus; details: read-out: Drug metabolism; summary of the method: as §1
[12] = Drug metabolism in New Zealand White rabbit liver S9 fraction assessed per mg/ml of protein at 0.5 mM after 24 hrs by LC-MS/MS analysis in presence of 5 mM UDPGA; type: ADME, subcellular, Oryctolagus cuniculus; details: read-out: Drug metabolism; summary of the method: as §1
[13] = Drug metabolism in New Zealand White rabbit liver S9 fraction assessed per mg/ml of protein at 2 mM after 24 hrs by LC-MS/MS analysis in presence of 5 mM UDPGA; type: ADME, subcellular, Oryctolagus cuniculus; details: read-out: Drug metabolism; summary of the method: as §1
[14] = Drug metabolism in New Zealand White rabbit liver S9 fraction assessed per 4 mg/ml of protein at 0.5 mM after 24 hrs by LC-MS/MS analysis in presence of 5 mM UDPGA; type: ADME, subcellular, Oryctolagus cuniculus; details: read-out: Drug metabolism; summary of the method: as §1
[15] = Drug metabolism in New Zealand White rabbit liver S9 fraction assessed per 4 mg/ml of protein at 2 mM after 24 hrs by LC-MS/MS analysis in presence of 5 mM UDPGA; type: ADME, subcellular, Oryctolagus cuniculus; details: read-out: Drug metabolism; summary of the method: as §1
[16] = Drug metabolism in New Zealand White rabbit liver microsomes assessed per mg/ml of protein at 0.2 mM after 24 hrs by LC-MS/MS analysis in presence of 25 mM UDPGA; type: ADME, Oryctolagus cuniculus, Microsome; details: read-out: Drug metabolism; summary of the method: as §1
[17] = Drug metabolism in New Zealand White rabbit liver microsomes assessed per mg/ml of protein at 0.5 mM after 24 hrs by LC-MS/MS analysis in presence of 25 mM UDPGA; type: ADME, Oryctolagus cuniculus, Microsome; details: read-out: Drug metabolism; summary of the method: as §1
[18] = Drug metabolism in New Zealand White rabbit liver microsomes assessed per mg/ml of protein at 2 mM after 24 hrs by LC-MS/MS analysis in presence of 25 mM UDPGA; type: ADME, Oryctolagus cuniculus, Microsome; details: read-out: Drug metabolism; summary of the method: as §1
[19] = Drug metabolism in New Zealand White rabbit liver microsomes assessed per 4 mg/ml of protein at 0.5 mM after 24 hrs by LC-MS/MS analysis in presence of 25 mM UDPGA; type: ADME, Oryctolagus cuniculus, Microsome; details: read-out: Drug metabolism; summary of the method: as §1
[20] = Drug metabolism in New Zealand White rabbit liver microsomes assessed per 4 mg/ml of protein at 2 mM after 24 hrs by LC-MS/MS analysis in presence of 25 mM UDPGA; type: ADME, Oryctolagus cuniculus, Microsome; details: read-out: Drug metabolism; summary of the method: as §1
[21] = Drug metabolism in New Zealand White rabbit liver microsomes assessed per mg/ml of protein at 0.2 mM after 24 hrs by LC-MS/MS analysis in presence of 5 mM UDPGA; type: ADME, Oryctolagus cuniculus, Microsome; details: read-out: Drug metabolism; summary of the method: as §1
[22] = Drug metabolism in New Zealand White rabbit liver microsomes assessed per mg/ml of protein at 0.5 mM after 24 hrs by LC-MS/MS analysis in presence of 5 mM UDPGA; type: ADME, Oryctolagus cuniculus, Microsome; details: read-out: Drug metabolism; summary of the method: as §1
[23] = Drug metabolism in New Zealand White rabbit liver microsomes assessed per mg/ml of protein at 2 mM after 24 hrs by LC-MS/MS analysis in presence of 5 mM UDPGA; type: ADME, Oryctolagus cuniculus, Microsome; details: read-out: Drug metabolism; summary of the method: as §1
[24] = Drug metabolism in New Zealand White rabbit liver microsomes assessed per 4 mg/ml of protein at 0.5 mM after 24 hrs by LC-MS/MS analysis in presence of 5 mM UDPGA; type: ADME, Oryctolagus cuniculus, Microsome; details: read-out: Drug metabolism; summary of the method: as §1
[25] = Drug metabolism in New Zealand White rabbit liver microsomes assessed per 4 mg/ml of protein at 2 mM after 24 hrs by LC-MS/MS analysis in presence of 5 mM UDPGA; type: ADME, Oryctolagus cuniculus, Microsome; details: read-out: Drug metabolism; summary of the method: as §1
[26] = Activity at human recombinant glucuronyl transferase at 100 uM after 1 to 24 hrs by LC-MS/MS analysis in presence of UDPGA; type: ADME
Summary of the method: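 Recombinant human UDP-glucuronyl transferases. The mix held 100 mM potassium phosphate pH 7.4, 3.3 mM MgCl2, 5 mM UDPGA, and enzyme protein at 0.025–1 mg/mL depending on the enzyme. Substrate came from a 10 mM methanol stock. Mixtures were pre-warmed 5 min at 37 °C, the enzyme was added, and they were shaken at 37 °C for 1, 6 or 24 h. Methanol quench, centrifugation, filtration, drying, resuspension, LC/MS.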

COc1cc(OC)c2c(=O)[nH]c(-c3cc(C)c(OCCO)c(C)c3)nc2c1 [APABETALONE]
Drug metabolism [1]: Active | metabolised at 24 h, 1000 µM [2]: 22% | metabolised at 24 h, 500 µM [3]: 56% | metabolised at 24 h, 2000 µM [4]: 50.1% | metabolised at 24 h, 2000 µM [5]: 40.9% | metabolised at 24 h, 200 µM [6]: 21.4% | metabolised at 24 h, 500 µM [7]: 25.7% | metabolised at 24 h, 2000 µM [8]: 16.7% | metabolised at 24 h, 500 µM [9]: 41.3% | metabolised at 24 h, 2000 µM [10]: 35.2% | metabolised at 24 h, 200 µM [11]: 22.3% | metabolised at 24 h, 500 µM [12]: 23.2% | metabolised at 24 h, 2000 µM [13]: 17.5% | metabolised at 24 h, 500 µM [14]: 33% | metabolised at 24 h, 2000 µM [15]: 30.3% | metabolised at 24 h, 200 µM [16]: 49.7% | metabolised at 24 h, 500 µM [17]: 49.4% | metabolised at 24 h, 2000 µM [18]: 39.7% | metabolised at 24 h, 500 µM [19]: 54.3% | metabolised at 24 h, 2000 µM [20]: 48.9% | metabolised at 24 h, 200 µM [21]: 34.6% | metabolised at 24 h, 500 µM [22]: 39.5% | metabolised at 24 h, 2000 µM [23]: 38.4% | metabolised at 24 h, 500 µM [24]: 24.1% | metabolised at 24 h, 2000 µM [25]: 30% | Activity [26]: < 1%
